Data from ChEMBL document CHEMBL1127319, “CNAD: a potent and specific inhibitor of alcohol dehydrogenase” (J Med Chem, 1994).

Columns and labels:
[1] = Michaelis-Menten constant against mammalian malate dehydrogenase (MDH)
Method in brief: (§1)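 NAD is varied and the A340 increase from NADH formation is monitored (ε 6.22 mM-1 cm-1). Buffers differ by enzyme: ADH in 0.1 M phosphate, pH 8.0, with ethanol 1.2 mM; GDH in 0.1 M phosphate, pH 7.0, with 10 μM EDTA; LDH and MDH in 0.05 M Tris-HCl, pH 9.0. At least duplicate.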

[2] = test system: NC(=O)c1ccc[n+]([C@@H]2O[C@H](COP(=O)([O-])OP(=O)(O)OC[C@H]3O[C@@H](n4cnc5c(N)ncnc54)[C@H](O)[C@@H]3O)[C@@H](O)[C@H]2O)c1; assay: Michaelis-Menten constant against mammalian glutamate dehydrogenase (GDH); method in brief: as §1
[3] = test system: NC(=O)c1ccc[n+]([C@@H]2O[C@H](COP(=O)([O-])OP(=O)(O)OC[C@H]3O[C@@H](n4cnc5c(N)ncnc54)[C@H](O)[C@@H]3O)[C@@H](O)[C@H]2O)c1; assay: Michaelis-Menten constant against mammalian lactate dehydrogenase (LDH); details: Sus scrofa; method in brief: as §1

Glutamate dehydrogenase 1, mitochondrial (Bos taurus), P00366, sequence (P00366 whole entry): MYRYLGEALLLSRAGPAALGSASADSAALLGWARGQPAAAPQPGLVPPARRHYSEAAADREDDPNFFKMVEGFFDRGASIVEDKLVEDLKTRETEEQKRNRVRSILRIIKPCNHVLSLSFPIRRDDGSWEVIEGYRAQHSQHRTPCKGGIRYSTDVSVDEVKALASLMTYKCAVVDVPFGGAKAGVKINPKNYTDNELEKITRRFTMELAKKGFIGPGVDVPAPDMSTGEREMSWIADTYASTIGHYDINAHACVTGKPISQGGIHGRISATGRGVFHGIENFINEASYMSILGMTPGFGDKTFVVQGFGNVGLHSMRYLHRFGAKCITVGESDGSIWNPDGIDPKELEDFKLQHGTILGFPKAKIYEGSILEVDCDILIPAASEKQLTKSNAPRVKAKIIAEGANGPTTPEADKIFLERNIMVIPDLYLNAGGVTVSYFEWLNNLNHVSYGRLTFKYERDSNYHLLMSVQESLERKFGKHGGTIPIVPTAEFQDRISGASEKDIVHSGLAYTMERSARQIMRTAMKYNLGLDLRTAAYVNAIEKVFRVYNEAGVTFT

Q: Which Km [1] does the source give for NC(=O)c1ccc[n+]([C@@H]2O[C@H](COP(=O)([O-])OP(=O)(O)OC[C@H]3O[C@@H](n4cnc5c(N)ncnc54)[C@H](O)[C@@H]3O)[C@@H](O)[C@H]2O)c1 here?
A: 32 µM

Q: With “Glutamate dehydrogenase 1, mitochondrial (Bos taurus), P00366” as the molecule, how does the Km [2] read?
A: 30 µM

Q: With “L-lactate dehydrogenase A chain (Homo sapiens) (from UniProt P00338)” as the molecule, how does the Km [3] read?
A: 141 µM
